Reference: ChEMBL document CHEMBL1149642, “Molecular design of anti-MRSA agents based on the anacardic acid scaffold” (2007)
Values after ≈ are worked out from the molar mass of the structure shown. Active and inactive are the calls of the source. The rule behind the calls is not given here.

Legend:
Escherichia coli = assay: Antibacterial activity against Escherichia coli ATCC 9637; assay type: functional, organism-based
Procedure, shortened: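 Two-fold serial broth dilution in NYG broth (0.8% nutrient broth, 0.5% yeast extract, 0.1% glucose); compound dilutions in DMF, 30 µL added to 3 mL broth, inoculated with 30 µL overnight culture; 37 °C, 48 h; MIC = lowest concentration with no visible growth; top concentration 200 µg/mL (solubility-limited).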

Staphylococcus aureus = assay: Antibacterial activity against methicillin-resistant Staphylococcus aureus ATCC 33592 by broth dilution method; assay type: functional
Procedure, shortened: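 Two-fold serial broth dilution in NYG broth (0.8% nutrient broth, 0.5% yeast extract, 0.1% glucose). Compound dilutions made in DMF and added 1:100 to broth. Inoculum was an overnight culture added at 1:100. Incubated at 37 °C for 48 h. MIC taken as the lowest concentration with no visible growth. Top concentration tested was 200 (solubility limit).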

Structure (SMILES) | Activity (Escherichia coli) | MIC (Staphylococcus aureus) [µg/mL] | Activity (Staphylococcus aureus)
O=C(O)c1c(O)cccc1CC1CCCCCCCCCCC1 | inactive | 0.39 (≈ 1.22 µM) | –
O=C(O)c1c(O)cccc1CCC1CCCCC1 | inactive | 12.5 (≈ 50.3 µM) | –
O=C(O)c1c(O)cccc1CCCCc1ccccc1 | inactive | 25 (≈ 92.5 µM) | –
CC(C)CCCC(C)CCCc1cccc(O)c1C(=O)O (configuration not stated) | inactive | 0.39 (≈ 1.33 µM) | –
O=C(O)c1c(O)cccc1CCc1cc(O)ccc1O | inactive | 100 (≈ 365 µM) | –
CCCCCC(CC)Cc1cccc(O)c1C(=O)O (configuration not stated) | inactive | 6.25 (≈ 23.6 µM) | –
C=CC/C=C\C/C=C\CCCCCCCc1cccc(OC(C)=O)c1C(=O)O | inactive | > 800 | –
C=CC/C=C\C/C=C\CCCCCCCc1cccc(O)c1C(=O)OC | inactive | > 800 | –
CCCCCCCCCOC(=O)c1ccccc1O | – | – | inactive
CCCCC(C)Cc1cccc(O)c1C(=O)O (configuration not stated) | inactive | 50 (≈ 212 µM) | –
CCCCCC/C=C/CCCCCCCc1cccc(O)c1C(=O)O | inactive | 6.25 (≈ 18 µM) | –
O=C(O)c1c(O)cccc1CCc1ccccc1 | inactive | 100 (≈ 413 µM) | –
O=C(O)c1c(O)cccc1CCc1ccc(O)cc1 | inactive | 50 (≈ 194 µM) | –
O=C(O)c1c(O)cccc1CC1CCCC1 | inactive | 100 (≈ 454 µM) | –
O=C(O)c1c(O)cccc1CC1CCCCC1 | inactive | 25 (≈ 107 µM) | –
O=C(O)c1c(O)cccc1CCc1ccc(O)cc1O | inactive | > 200 | –
O=C(O)c1c(O)cccc1CC1CCCCCCC1 | inactive | 12.5 (≈ 47.6 µM) | –
O=C(O)c1c(O)cccc1CCc1cc(O)c(O)cc1O | inactive | > 200 | –
O=C(O)c1c(O)cccc1CCc1ccc(O)c(O)c1 | inactive | 100 (≈ 365 µM) | –
